Reference: ChEMBL document CHEMBL1124873, “Cytotoxicity and antitumor activity of bis(platinum) complexes. A novel class of platinum complexes active in cell lines resistant to both cisplatin and 1,2-diaminocyclohexane complexes” (1990)
Where “and” joins values, the source holds several entries; their conditions need not be identical. Equal values may be shown once.

Assays:
Mus musculus [1] = test: Antitumor activity against P388 leukemia was determined at 5 mg/kg dose given on 1, 5, 9 days after tumor implantation in mice; format: functional, organism-based; set-up: dose 5 mg/kg
In short: (§1)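 Male BDF1 mice (18–20 g) inoculated ip with 10^6 L1210/0 or P388 ascites leukemia cells on day 0. Test compound given ip on days 1, 5 and 9; dosing stopped after two doses if over half of the animals had died by day 9. Deaths recorded over 60 days. %T/C = mean survival of treated mice that died ÷ mean survival of untreated tumour-bearing controls. Long-term survivors also counted.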

Mus musculus [2] = test: Antitumor activity against L1210 leukemia was determined at 5 mg/kg dose given on 1, 5, 9 days after tumor implantation in mice; format: functional, organism-based; set-up: dose 5 mg/kg; in short: as §1
L1210 [3] = test: In vitro cytotoxicity in L1210 leukemia resistant to cisplatin; format: functional, Mus musculus; conditions: read-out: ID50 (the source's name)
In short: (§2)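 L1210 murine leukaemia (sensitive, 40–60-fold DDP-resistant, or 30-fold [Pt(R,R-dach)SO4]-resistant) grown in suspension in McCoy's 5A with 5% horse serum and glutamine. Cells at 5 × 10^4/mL exposed 72 h to 0.01–10 μg/mL (final) compound, from DMF stock diluted in saline (≤0.5% DMF) or water for malonates. Cells Coulter-counted; ID50 from % growth inhibition.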

L1210 [4] = test: In vitro cytotoxicity in L1210 leukemia sensitive to cisplatin; format: functional, Mus musculus; conditions: read-out: ID50 (the source's name); in short: as §2

Row | Compound | T/C (Mus musculus [1]) [%] | T/C (Mus musculus [2]) [%] | IC50 (L1210 [3]; Mus musculus, L1210) [µM] | IC50 (L1210 [3]) [µM] | IC50 (L1210 [4])
1 | CISPLATIN | 170 | 210 |  |  | 
2 | CC(C)(N)CCC(C)(C)N |  |  | 9.09 | 5.53 | 6.2 µM and 0.98 µM
